# Measured values: paper PMC5749269 (ACS biomaterials science & engineering, 2017)
# Where no end group is shown, it is not given here.
# How the values were obtained:
# Zeta potential analysis = assay type: physicochemical; conditions: 100 μM in water, n = 3
# Method in brief: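 Micelles made by methanol thin-film evaporation, overnight vacuum drying and 30 min hydration at 80 °C, then cooled to room temperature. Zeta potential measured on 100 μM micelles dissolved in water, n = 3.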
# [1] = tested on: WEHI 274.1 murine monocytes; assay: Chemotaxis assay; assay type: cell-based; conditions: 1000 μM, 4 h, transwell 8 μm pores, Pico Green, n = 5, mean ± SEM
# [2] = tested on: 22Rv1 prostate cancer cells; assay type: cell-based; conditions: 72 h
# [3] = tested on: PC3 prostate cancer cells; assay: In vitro cytotoxicity; assay type: cell-based; conditions: 72 h
# [4] = tested on: CCR2 gene expression in 22Rv1 prostate cancer cells; assay: CCR2 expression by qRT-PCR; assay type: cell-based; conditions: 22Rv1 cells, 5 μM (noncytotoxic), vs PBS, n = 3
# Method in brief: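 22Rv1 cells kept in RPMI-1640 with 10% FBS and 1% penicillin-streptomycin at 37 °C, 5% CO2, treated with test compound at 5 μM or PBS. cDNA made with an RT2 first-strand kit and amplified with RT2 SYBR Green qPCR master mix. Relative expression vs Actb or GAPDH housekeeping gene by the 2ΔΔCq method. n = 3, mean ± SEM.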
# [5] = tested on: WEHI 274.1 murine monocytes; assay: In vitro cell viability; conditions: MTS assay, varying concentrations, 24 and 72 h, n = 6
substance,measurement,setting,value
CYNSLVFRIRNSTQRKYRASISTK-OH [scrambled peptide],zeta potential,Zeta potential analysis,7.2 ± 3.4 mV
same,migrated monocytes (DNA quantification),[1],13.9 ± 2.8 ng DNA/mL
same,IC50,[2],76.1 ± 15.8 µM
same,IC50,[3],> 100 µM
same,downregulation of CCR2 gene expression,[4],unappreciable CCR2 changes
same,cell viability of monocytes,[5],no decrease in cell viability
